SENP7 block = SENP7 protease inhibition. Q9BQF6. inhibition, % at 5 µM. recombinant SENP7, Z-RLRGG-aminoluciferin luminescence, 40 min. actives 1.5% (n = 330,000);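 active = inhibition above about 50% at the single test dose, limit read from the data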;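 note: plate controls were DMSO with enzyme for no effect and no enzyme buffer wells for full effect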
SENP1 FRET inh = inhibitors of human SENP1 SUMO protease catalytic domain; Q9P0U3; recombinant SENP1 catalytic domain, CyPet-SUMO1-YPet FRET cleavage; inhibition, % at 10 µM; actives 0.21% (n = 360,000); AID 624204;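 active = inhibition at least 30% at 10 µM, raw YFP signal under a set limit, fluorescence ratio 0.5 to 1.5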;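 note: 0% = enzyme with DMSO and 100% = no enzyme wells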
Target sequence (Q9P0U3 419-644 limits assumed): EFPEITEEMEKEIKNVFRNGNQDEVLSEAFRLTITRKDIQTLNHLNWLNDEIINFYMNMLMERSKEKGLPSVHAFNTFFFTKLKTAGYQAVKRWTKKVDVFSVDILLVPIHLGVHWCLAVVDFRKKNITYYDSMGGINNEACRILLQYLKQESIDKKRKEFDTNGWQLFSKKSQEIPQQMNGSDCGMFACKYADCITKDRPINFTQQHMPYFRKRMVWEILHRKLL
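Compound: 10 µM single point, 0.5% DMSO; Test system: hSENP1 catalytic domain, recombinant; Timing: 50 min reaction at room temperature; Technique: FRET, CFP and YFP emission; Control set: no-enzyme wells low, DMSO-plus-enzyme wells high control.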
SENP8 block-1 = SENP8 protease inhibition; actives 1.2% (n = 330,000); purified SENP8, Z-RLRGG-aminoluciferin cleavage, luminescence; inhibition, % at 10 µM; AID 2540; Q96LD8; in the data active = inhibition above about 50%
Target sequence (Q96LD8 whole entry, looked up): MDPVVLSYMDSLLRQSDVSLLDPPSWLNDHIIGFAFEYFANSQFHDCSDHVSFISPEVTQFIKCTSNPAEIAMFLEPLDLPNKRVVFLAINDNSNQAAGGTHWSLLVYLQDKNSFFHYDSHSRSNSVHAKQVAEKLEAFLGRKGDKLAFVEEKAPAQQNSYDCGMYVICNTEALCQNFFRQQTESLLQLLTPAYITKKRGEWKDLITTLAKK
SENP6 block = blocks the human protease SENP6; Recombinant SENP6 catalytic domain, aminoluciferin luminescence; Q9GZR1; inhibition, % at 10 µM; actives 1.8% (n = 330,000); AID 2599;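 active = inhibition above about 50% at the single tested dose, limit read from the data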;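 note: plate controls were DMSO wells with enzyme for no effect and DMSO wells lacking enzyme for full effect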
SENP8 block-2 = blocks human SENP8 cleavage of Nedd8 substrate; Q96LD8; recombinant SENP8, Nedd8 substrate fluorescence; inhibition, % at 20 µM; actives 0.64% (n = 360,000); AID 602440; in the data active = inhibition mostly above about 40%, no sharp cut-off; inactive = mostly below about 27%
SENP8 confirm = confirmation of human SENP8 protease inhibitors; shares compounds with SENP7 block; Recombinant SENP8, Z-RLRGG-aminoluciferin luminescence, 60 min; inhibition, % at 12.5 µM; actives 40% (n = 6,200); AID 488912;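 active = mean inhibition across replicates above about 50%, limit read from the data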
SENP6 confirm = human SENP6 inhibition, confirmed | inhibition, % at 12.5 µM | AID 488915 | actives 58% (n = 6,200) | shares compounds with SENP7 block | recombinant SENP6, Z-RLRGG-aminoluciferin luminescence
SENP7 conf = human SENP7 inhibition, confirmed; inhibition, % at 12.5 µM; actives 69% (n = 6,200); shares compounds with SENP7 block; recombinant SENP7, Z-RLRGG-aminoluciferin luminescence, 40 min
Casp3 select = caspase-3 inhibition (SENP selectivity assay). inhibition, % at 12.5 µM. actives 60% (n = 6,200). AID 488918. purified caspase-3, Z-DEVD-aminoluciferin luminescence, 60 min. shares compounds with SENP7 block;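 active = mean inhibition above about 50%, limit read from the data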;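 note: plate controls were enzyme with DMSO for no effect and wells without caspase-3 for full effect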
Target sequence (P42574 28-227 limits assumed): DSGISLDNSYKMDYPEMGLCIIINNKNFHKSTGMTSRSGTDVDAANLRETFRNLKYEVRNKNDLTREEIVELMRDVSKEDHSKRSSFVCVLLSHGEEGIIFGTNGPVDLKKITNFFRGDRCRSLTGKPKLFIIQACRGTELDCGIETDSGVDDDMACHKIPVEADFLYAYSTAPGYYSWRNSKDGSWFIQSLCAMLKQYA
SENP luc ctr = interferes with luciferase luminescence in SENP counter-screen; shares compounds with SENP7 block; Pre-incubated SENP8/Z-RLRGG-aminoluciferin, luciferase luminescence interference; inhibition, % at 12.5 µM; actives 39% (n = 6,200);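 active = mean inhibition above about 50% when retested at one dose, limit read from the data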;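 note: plate controls were DMSO wells with completed reaction for no effect and substrate without enzyme for full effect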
Numbers without * were called inactive; i = inactive; . = no result shown. Sampled rows, rich in hits. Any-hit rate of the full collection: about 2.5%.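 Rule for the calls, unless noted: active = mean inhibition above about 50% in the one-dose retest (limit read from the data); inactive = the rest.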

SMILES | SENP7 block | SENP1 FRET inh | SENP8 block-1 | SENP6 block | SENP8 block-2 | SENP8 confirm | SENP6 confirm | SENP7 conf | Casp3 select | SENP luc ctr
Cc1cccc(C)c1OCC(=O)Nc1cccc(C(=O)O)c1 | 53* | 3 | 43 | 69* | 12 | 65* | 64* | 88* | 31 | 74*
CS(=O)(=O)c1ccc(C(=O)OCC(=O)c2ccc(Cl)s2)cc1 | -1 | 4 | 4 | -15 | 2 | . | . | . | . | .
Cc1cccnc1Nc1nc(-c2ccc(O)c(O)c2)cs1 | 66* | 3 | 92* | 92* | 11 | 89* | 89* | 96* | 45 | 86*
CNC(=O)Nc1ccc(C2SCCS2)cc1 | 2 | -4 | -6 | -6 | 10 | . | . | . | . | .
COc1ccc(CCN2C(=O)COc3ccccc3C2C(=O)NCc2ccccc2)cc1OC (stereo not given) | . | 4 | . | . | 9 | . | . | . | . | .
COc1cccc(C(=O)NCCCNC(=O)c2ccccn2)c1 | -2 | 0 | 2 | 9 | 4 | . | . | . | . | .
Cc1cccc(C)c1OCc1cc(C(=O)N2CCN(c3ccc(F)cc3)CC2)no1 | 31 | 1 | 33 | 55* | 4 | 49 | 47 | 81* | 64* | 59*
NC(=O)c1ccc(N=Nc2c(O)c3ccccc3[nH]c2=O)cc1 | -3 | . | -8 | -9 | . | . | . | . | . | .
Cc1cccc2c(=O)n3c(cc12)-c1[nH]c2ccccc2c1CC3 | . | -134 | . | . | i | . | . | . | . | .
O=C(N/N=C/c1cc2c(cc1Cl)OCO2)c1cccc(Br)c1 | 48 | 0 | 5 | 51* | -139 | 15 | 22 | 33 | 31 | 8
Cc1onc(-c2ccccc2)c1C(=O)N1CCN(C/C=C/c2ccccc2)CC1 | 0 | 1 | -5 | -3 | 7 | . | . | . | . | .
CC(C)c1ccc(-n2nc3ccc(N)cc3n2)cc1 | 29 | -34 | 73* | 88* | -420 | 1 | 88* | 98* | 56* | 20
O=c1c(-c2ccccc2)[n+]([O-])c2ccccc2n1O | -9 | -6 | -8 | -4 | -4 | . | . | . | . | .
Cc1[nH]c2ccccc2c1CCNC(=O)c1ccc2c(c1[N+](=O)[O-])C(=O)c1ccccc1C2=O | 7 | 1 | 6 | 18 | 34 | . | . | . | . | .
O=C(O)CCc1ccc(-c2cccs2)o1 | -1 | -4 | 3 | -14 | -60 | . | . | . | . | .
CCNC(=S)NNC(=O)c1cc(-c2cccc(C)c2)nc2ccccc12 | 72* | 3 | 81* | 85* | -65 | 90* | 90* | 98* | 96* | 92*
O=C(O)c1ccc(N/N=C/c2cn(Cc3ccc(F)cc3)c3ccccc23)cc1 | 23 | -8 | 61* | 52* | -431 | 7 | 72* | 75* | 8 | 12
O=C(N/N=C/c1ccncc1)c1ccccn1 | 7 | 1 | -9 | 15 | 11 | . | . | . | . | .
CC(=O)c1c(CC(=O)O)[nH]n(-c2nc3ccccc3s2)c1=O | 88* | -8 | 87* | 84* | -6 | 86* | 83* | 97* | 95* | 83*
O=[N+]([O-])c1cccc(C=Nc2cc3c(cc2Br)OCCO3)c1 | . | 0 | . | . | 10 | . | . | . | . | .
COc1ccc2nc(-c3ccccc3)[nH]c2c1 | 95* | 1 | 83* | 95* | -295 | 4 | 90* | 99* | 94* | 89*
O=C(Nc1cccnc1Cl)c1noc2c1CCc1ccccc1-2 | 65* | 0 | -5 | 31 | 15 | 3 | 7 | 24 | 20 | 7
COc1cccc(S(=O)(=O)N(C)C[C@H]2OCc3cnnn3CCCC(=O)N([C@@H](C)CO)C[C@@H]2C)c1 | . | 0 | . | . | 10 | . | . | . | . | .
CCS/C(N)=N/N=C/c1cc(C)ccc1O | 51* | -1 | 47 | 71* | 26 | 62* | 62* | 87* | 62* | 29
Fc1ccc2cnc(-c3cccnc3)cc2c1 | 5 | 2 | -6 | 2 | 6 | . | . | . | . | .
SMILES | SENP7 block | SENP1 FRET inh | SENP8 block-1 | SENP6 block | SENP8 block-2 | SENP8 confirm | SENP6 confirm | SENP7 conf | Casp3 select | SENP luc ctr
COCCNC(=O)/C(C#N)=C/c1ccc(O)cc1 | 82* | -43 | 77* | 92* | 7 | 12 | 79* | 96* | 83* | 80*
C(=N\Nc1ncnc2ccccc12)/c1ccccc1 | 66* | 1 | 39 | 47 | 10 | 62* | 59* | 85* | 69* | 68*
COc1ccccc1NS(=O)(=O)c1ccc(O)cc1 | 13 | 0 | 0 | -2 | 20 | . | . | . | . | .
O=C(Nc1ccccc1)c1cc2ccccc2o1 | 98* | 0 | 95* | 97* | 24 | 96* | 98* | 102* | 97* | 98*
CC(=O)Oc1ccc(Cn2c(C)c(C(=O)NCCC#N)sc2=O)cc1 | . | -2 | . | . | 9 | . | . | . | . | .
COc1ccc2[nH]c3c(=O)n(Cc4ccc(C(=O)N5CCCC5)cc4)c(=S)[nH]c3c2c1 | 21 | -3 | 47 | 66* | -246 | 11 | 24 | 17 | 17 | 4
COc1cccc(NC(=O)c2ccc3nsnc3c2)c1 | 60* | 0 | 43 | 63* | -13 | 58* | 56* | 85* | 80* | 71*
O=C(O)CSc1nc2c(cnn2-c2ccccc2)c(=O)n1-c1ccc(Br)cc1 | 3 | 0 | 41 | 56* | 19 | 40 | 37 | 24 | 10 | 60*
CC1(Cc2ccccc2C#N)C(=O)Nc2ccc(-c3ccccc3)cc21 (stereo not given) | . | 0 | . | . | 4 | . | . | . | . | .
COc1ccc(/C=C(\C#N)C(=O)OCC(=O)Nc2ccc(-c3nc4ccc(C)cc4s3)cc2)cc1 | 53* | -28 | 16 | -1 | -425 | 24 | 20 | 45 | 26 | 54*
COCCCNC(=O)c1ccc2c3c(onc13)-c1ccccc1C2=O | 18 | 8 | 38 | 54* | 106* | . | . | . | . | .
COC(=O)C1CCN(C2CN(Cc3ccc(F)cc3)S(=O)(=O)C2)CC1 (stereo not given) | . | 1 | . | . | 11 | . | . | . | . | .
Clc1ccc(-c2nc(-c3cnccn3)no2)cc1 | 98* | 3 | 90* | 96* | 16 | 90* | 93* | 101* | 97* | 56*
CCNC(=S)NNC(=O)c1cc(-c2cccc(OCC)c2)nc2ccccc12 | -5 | 3 | -2 | -7 | -64 | . | . | . | . | .
O=C(Nc1nc2ccc(F)cc2s1)c1ccccn1 | 100* | . | 95* | 95* | . | 92* | 98* | 102* | 96* | 48

From PubChem BioAssay
